Assay [1] in a line: mammalian cell viability loss in HeLa – CellTiter-Glo luminescence, dry powder, set 2, cytotoxicity control for pyoverdine/PvdQ inhibitor project, dose response (AID 623990). The conditions noted are these: HeLa viability, CellTiter-Glo ATP luminescence; at 120 µM (top of the series). The procedure, abridged:
(§1)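 Assay system: HeLa cells. Amount: 2,500 HeLa cells per well. Technique: CellTiter-Glo ATP luminescence. Timing: cells settled 24 h at 37 °C, then compound exposure 48 h. Medium: phenol red-free DMEM, 10% FBS. Read-out basis: viability, lower luminescence meaning toxicity. Compound dosing: 3-fold dose series.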
In general terms: Cellular ATP, detected with luciferase, serves as a proxy for viable cell number.

The subject of assay [2] is HeLa viability, CellTiter-Glo ATP luminescence. The description is as above. The procedure, abridged: as §1

One may read the IC50 as the concentration needed to halve the response being measured.

SMILES strings stand for the structures. Activity calls are given as the source filed them.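 How the source made its calls: active means falling cell signal with fitted IC50 no higher than a set limit, twice the top tested dose; inconclusive means flat fit with toxicity between 30 and 70%, or poor fit; inactive means the rest.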 Bounds are passed on as bounds.

Take `CCCCC(C#N)c1ccc(F)cn1` (stereo unspecified): in assay [1], the activity change, negative = toxicity is 7.3% (inactive).
Regarding `CCCCC(c1ccc(Cl)cc1)c1nn[nH]n1` (stereo unspecified), the IC50 in assay [2] is > 240 µM (inactive).
As for `N#CC(c1ccc(C(F)(F)F)c(Cl)n1)c1ccccc1OC(F)(F)F` (stereo unspecified), the activity change, negative = toxicity in assay [1] was 5.17% (inactive).
Same read-out and setting: under `N#Cc1cccc(C(C#N)c2ccc(F)cc2)n1` (stereo unspecified) stands 4.63% (inactive).
Still for that read-out and setting: under `CCCCC(C#N)c1ccc(Cl)cc1` (stereo unspecified) stands 13.5% (inactive).
For `N#CC(c1cccc(Cl)n1)c1ccc(Cl)cc1F` (stereo unspecified), the IC50 in assay [2] was 111 µM.
`N#CC(c1ccc(Cl)cc1)c1ccccn1` (stereo unspecified): the activity change, negative = toxicity in assay [1] is 5.57% (inactive).
Still for that read-out and setting: to `CCCCC(C#N)c1ccc(F)cc1` (stereo unspecified) belongs 5.81% (inactive); to `CCCCC(C#N)c1ccc(Cl)cn1` (stereo unspecified), 27.3% (inactive).
Same read-out and setting: to `COCCOCCC(C#N)c1ccc(F)cc1` (stereo unspecified) belongs 3.67% (inactive).
On to `CN(C)CCCC(C#N)c1ccc(F)cc1` (stereo unspecified), for which, in assay [2], the IC50 was > 240 µM (inactive).
For `N#CC1c2ccc(Cl)cc2CCc2cccnc21` (stereo unspecified), the activity change, negative = toxicity in assay [1] is 2.14% (inactive).
The same measure, in the same setting: to `Clc1ccc(C(c2cccc(Cl)n2)c2nn[nH]n2)cc1` (stereo unspecified) belongs 8.71% (inactive); to `COCCNC(C#N)c1ccc(Cl)cc1` (stereo unspecified), 4.87% (inactive); to `N#CC(c1ccc(Cl)cc1)c1cccc(C(F)(F)F)n1` (stereo unspecified), 10.3% (inactive).
Regarding `N#CC(c1ccc(Cl)cc1)N1CCCC1` (stereo unspecified), the activity change, negative = toxicity in assay [1] was 30.4% (inactive).
The same measure, in the same setting: to `COCCC(C#N)c1ccc(F)cc1` (stereo unspecified) belongs 6.44% (inactive).
As to `COCCOCCC(C#N)c1ccc(Cl)cc1` (stereo unspecified), in assay [1], the activity change, negative = toxicity was -0.038% (inactive).
On the same count and under the same terms, to `N#CC(c1ccc(F)cc1)c1cccc(Cl)n1` (stereo unspecified) belongs -3.39% (inactive).
Same read-out and setting: under `N#CC(c1ccc(Cl)cc1)c1cccc(Cl)n1` (stereo unspecified) stands 12.2% (inactive).
Still for that read-out and setting: under `CN(C)CCCC(C#N)c1ccc(Cl)cc1` (stereo unspecified) stands 23.3% (inactive); under `N#CC(c1ccc(F)cc1)c1cccc(C(F)(F)F)n1` (stereo unspecified), 13.5% (inactive).
As for `CCCCC(C#N)c1ccccn1` (stereo unspecified), in assay [1], the activity change, negative = toxicity was 2.12% (inactive).
Take `N#CC(c1ccc(Cl)cc1)c1ncccc1Cl` (stereo unspecified): the IC50 in assay [2] is > 240 µM (inactive).
Regarding `COCCC(C#N)c1ccc(Cl)cc1` (stereo unspecified), in assay [2], the half-inhibitory concentration (IC50) is 62.2 µM.
The same measure, in the same setting: to `N#CC(c1cccc(C(F)(F)F)n1)c1ccc(Cl)cc1F` (stereo unspecified) belongs > 240 µM (inactive).

The record behind these values is PubChem BioAssay AID623990 (Broad Institute, 2012).
